From ChEMBL document CHEMBL1240446, “Synthesis and biological activities of novel amine-derived bis-azoles as potential antibacterial and antifungal agents” (2010)
Values after ≈ are worked out from the molar mass of the structure shown.

Key:
Format in all cases: functional
Bacillus subtilis = assay: Antibacterial activity against Bacillus subtilis ATCC 21216 after 24 hrs by micro-broth dilution method; conditions: ATCC 21216, 24 h
Method in brief: (§1)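 MIC by broth microdilution following NCCLS methods. Inoculum adjusted in sterile saline to 1×10^4–1×10^5 CFU. Compounds from DMSO stocks, two-fold serial dilutions in Mueller-Hinton broth at 256 down to 0.25 µg/mL. Incubation 37 °C, 24 h. DMSO solvent control at matching dilutions. Growth read visually and spectrophotometrically. MIC is the lowest concentration arresting growth.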

Staphylococcus aureus [1] = assay: Antibacterial activity against methicillin-resistant Staphylococcus aureus N315 after 24 hrs by micro-broth dilution method; conditions: N315, 24 h
Method in brief: (§2)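 Broth microdilution per NCCLS in Mueller-Hinton broth. Inoculum adjusted in sterile saline to 1×10^4–1×10^5 CFU. Compounds taken from DMSO stocks and serially diluted two-fold to final 256–0.25 µg/mL (11 levels). Incubation 37 °C, 24 h, with a DMSO solvent control. Growth read visually and spectrophotometrically. MIC is the lowest concentration that arrests growth.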

Staphylococcus aureus [2] = assay: Antibacterial activity against Staphylococcus aureus ATCC 29213 after 24 hrs by micro-broth dilution method; conditions: ATCC 29213, 24 h; method in brief: as §2
Escherichia coli = assay: Antibacterial activity against Escherichia coli ATCC 25922 after 24 hrs by micro-broth dilution method; conditions: ATCC 25922, 24 h; method in brief: as §1
Pseudomonas aeruginosa = assay: Antibacterial activity against Pseudomonas aeruginosa ATCC 27853 after 24 hrs by micro-broth dilution method; conditions: ATCC 27853, 24 h; method in brief: as §1
Candida albicans = assay: Antifungal activity against Candida albicans ATCC 76615 after 24 hrs by micro-broth dilution method; conditions: ATCC 76615, 24 h
Method in brief: (§3)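 Broth microdilution per NCCLS. Spore suspension in sterile distilled water, taken from 1-day-old cultures on Sabouraud agar, final 1–5×10^3 spores/mL. Compounds diluted from stocks in RPMI 1640 to eleven concentrations, 0.25–256 µg/mL. Incubation 35 °C, 24 h. Growth scored visually and spectrophotometrically. MIC is the lowest concentration arresting fungal growth.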

Aspergillus fumigatus = assay: Antifungal activity against Aspergillus fumigatus ATCC 96918 after 24 hrs by micro-broth dilution method; conditions: ATCC 96918, 24 h; method in brief: as §3
Bacillus = assay: Antibacterial activity against Bacillus proteus ATCC 13315 after 24 hrs by micro-broth dilution method; conditions: ATCC 13315, 24 h; method in brief: as §1

## Fc1ccc(CN(CCn2cncn2)CCn2cncn2)c(F)c1
Bacillus subtilis
  MIC: 64 µg/mL (≈ 192 µM)
Staphylococcus aureus [1]
  MIC: > 256 µg/mL
Staphylococcus aureus [2]
  MIC: 128 µg/mL (≈ 384 µM)
Escherichia coli
  MIC: 64 µg/mL (≈ 192 µM)
Pseudomonas aeruginosa
  MIC: 8 µg/mL (≈ 24 µM)
Candida albicans
  MIC: > 256 µg/mL
Aspergillus fumigatus
  MIC: > 256 µg/mL
Bacillus
  MIC: > 256 µg/mL

## OCCN(CCO)Cc1ccccc1Cl
Bacillus subtilis
  MIC: > 256 µg/mL
Staphylococcus aureus [1]
  MIC: > 256 µg/mL
Staphylococcus aureus [2]
  MIC: > 256 µg/mL
Escherichia coli
  MIC: > 256 µg/mL
Pseudomonas aeruginosa
  MIC: > 256 µg/mL
Candida albicans
  MIC: > 256 µg/mL
Aspergillus fumigatus
  MIC: > 256 µg/mL
Bacillus
  MIC: 256 µg/mL (≈ 1110 µM)

## Clc1ccc(CN(CCn2cncn2)CCn2cncn2)c(Cl)c1.O=[N+]([O-])O
Bacillus subtilis
  MIC: 128 µg/mL
Staphylococcus aureus [1]
  MIC: 256 µg/mL
Staphylococcus aureus [2]
  MIC: 32 µg/mL
Escherichia coli
  MIC: 64 µg/mL
Pseudomonas aeruginosa
  MIC: 16 µg/mL
Candida albicans
  MIC: 0.25 µg/mL
Aspergillus fumigatus
  MIC: 128 µg/mL
Bacillus
  MIC: 8 µg/mL

## Clc1ccc(CN(CCn2cncn2)CCn2cncn2)cc1Cl
Bacillus subtilis
  MIC: 32 µg/mL (≈ 87.4 µM)
Staphylococcus aureus [1]
  MIC: 256 µg/mL (≈ 699 µM)
Staphylococcus aureus [2]
  MIC: 64 µg/mL (≈ 175 µM)
Escherichia coli
  MIC: 32 µg/mL (≈ 87.4 µM)
Pseudomonas aeruginosa
  MIC: 64 µg/mL (≈ 175 µM)
Candida albicans
  MIC: > 256 µg/mL
Aspergillus fumigatus
  MIC: > 256 µg/mL
Bacillus
  MIC: 0.5 µg/mL (≈ 1.37 µM)

## Cl.Fc1ccc(CN(CCn2cncn2)CCn2cncn2)c(F)c1
Bacillus subtilis
  MIC: 32 µg/mL
Staphylococcus aureus [1]
  MIC: > 256 µg/mL
Staphylococcus aureus [2]
  MIC: 64 µg/mL
Escherichia coli
  MIC: 64 µg/mL
Pseudomonas aeruginosa
  MIC: 8 µg/mL
Candida albicans
  MIC: 32 µg/mL
Aspergillus fumigatus
  MIC: 256 µg/mL
Bacillus
  MIC: 256 µg/mL

## OC(Cn1cncn1)(Cn1cncn1)c1ccc(F)cc1F [FLUCONAZOLE]
Candida albicans
  MIC: 0.5 µg/mL (≈ 1.63 µM)
Aspergillus fumigatus
  MIC: 256 µg/mL (≈ 836 µM)

## Fc1ccc(CN(CCn2cncn2)CCn2cncn2)c(F)c1.O=[N+]([O-])O
Bacillus subtilis
  MIC: 32 µg/mL
Staphylococcus aureus [1]
  MIC: > 256 µg/mL
Staphylococcus aureus [2]
  MIC: 128 µg/mL
Escherichia coli
  MIC: 128 µg/mL
Pseudomonas aeruginosa
  MIC: 16 µg/mL
Candida albicans
  MIC: 64 µg/mL
Aspergillus fumigatus
  MIC: > 256 µg/mL
Bacillus
  MIC: > 256 µg/mL

## Clc1ccc(CN(CCn2ccnc2)CCn2ccnc2)c(Cl)c1.O=[N+]([O-])O
Bacillus subtilis
  MIC: 16 µg/mL
Staphylococcus aureus [1]
  MIC: 16 µg/mL
Staphylococcus aureus [2]
  MIC: 16 µg/mL
Escherichia coli
  MIC: 32 µg/mL
Pseudomonas aeruginosa
  MIC: 4 µg/mL
Candida albicans
  MIC: 128 µg/mL
Aspergillus fumigatus
  MIC: > 256 µg/mL
Bacillus
  MIC: 64 µg/mL

## Clc1ccccc1CN(CCn1ccnc1)CCn1ccnc1
Bacillus subtilis
  MIC: > 256 µg/mL
Staphylococcus aureus [1]
  MIC: 256 µg/mL (≈ 776 µM)
Staphylococcus aureus [2]
  MIC: 128 µg/mL (≈ 388 µM)
Escherichia coli
  MIC: 16 µg/mL (≈ 48.5 µM)
Pseudomonas aeruginosa
  MIC: 256 µg/mL (≈ 776 µM)
Candida albicans
  MIC: > 256 µg/mL
Aspergillus fumigatus
  MIC: > 256 µg/mL
Bacillus
  MIC: > 256 µg/mL

## Cl.Clc1ccc(CN(CCn2ccnc2)CCn2ccnc2)cc1Cl
Bacillus subtilis
  MIC: 4 µg/mL
Staphylococcus aureus [1]
  MIC: 8 µg/mL
Staphylococcus aureus [2]
  MIC: 4 µg/mL
Escherichia coli
  MIC: 4 µg/mL
Pseudomonas aeruginosa
  MIC: 32 µg/mL
Candida albicans
  MIC: > 256 µg/mL
Aspergillus fumigatus
  MIC: 32 µg/mL
Bacillus
  MIC: 16 µg/mL

## Cl.Fc1ccc(CN(CCn2cnc3ccccc32)CCn2cnc3ccccc32)c(F)c1
Bacillus subtilis
  MIC: > 256 µg/mL
Staphylococcus aureus [1]
  MIC: 128 µg/mL
Staphylococcus aureus [2]
  MIC: 32 µg/mL
Escherichia coli
  MIC: > 256 µg/mL
Pseudomonas aeruginosa
  MIC: > 256 µg/mL
Candida albicans
  MIC: > 256 µg/mL
Aspergillus fumigatus
  MIC: > 256 µg/mL
Bacillus
  MIC: 64 µg/mL

## O=C(N[C@H](CO)[C@H](O)c1ccc([N+](=O)[O-])cc1)C(Cl)Cl [CHLORAMPHENICOL]
Bacillus subtilis
  MIC: 8 µg/mL (≈ 24.8 µM)
Staphylococcus aureus [1]
  MIC: 16 µg/mL (≈ 49.5 µM)
Staphylococcus aureus [2]
  MIC: 8 µg/mL (≈ 24.8 µM)
Escherichia coli
  MIC: 8 µg/mL (≈ 24.8 µM)
Pseudomonas aeruginosa
  MIC: 64 µg/mL (≈ 198 µM)
Bacillus
  MIC: 8 µg/mL (≈ 24.8 µM)

## Clc1ccccc1CN(CCn1cncn1)CCn1cncn1
Bacillus subtilis
  MIC: > 256 µg/mL
Staphylococcus aureus [1]
  MIC: > 256 µg/mL
Staphylococcus aureus [2]
  MIC: > 256 µg/mL
Escherichia coli
  MIC: 256 µg/mL (≈ 772 µM)
Pseudomonas aeruginosa
  MIC: 128 µg/mL (≈ 386 µM)
Candida albicans
  MIC: > 256 µg/mL
Aspergillus fumigatus
  MIC: > 256 µg/mL
Bacillus
  MIC: > 256 µg/mL

## Clc1ccc(CN(CCn2ccnc2)CCn2ccnc2)cc1Cl.O=[N+]([O-])O
Bacillus subtilis
  MIC: 16 µg/mL
Staphylococcus aureus [1]
  MIC: 16 µg/mL
Staphylococcus aureus [2]
  MIC: 16 µg/mL
Escherichia coli
  MIC: 4 µg/mL
Pseudomonas aeruginosa
  MIC: 64 µg/mL
Candida albicans
  MIC: > 256 µg/mL
Aspergillus fumigatus
  MIC: 64 µg/mL
Bacillus
  MIC: 32 µg/mL

## Cl.Clc1ccc(CN(CCn2ccnc2)CCn2ccnc2)c(Cl)c1
Bacillus subtilis
  MIC: 8 µg/mL
Staphylococcus aureus [1]
  MIC: 8 µg/mL
Staphylococcus aureus [2]
  MIC: 4 µg/mL
Escherichia coli
  MIC: 16 µg/mL
Pseudomonas aeruginosa
  MIC: 4 µg/mL
Candida albicans
  MIC: 64 µg/mL
Aspergillus fumigatus
  MIC: > 256 µg/mL
Bacillus
  MIC: 32 µg/mL

## OCCN(CCO)Cc1cccc(Cl)c1
Bacillus subtilis
  MIC: > 256 µg/mL
Staphylococcus aureus [1]
  MIC: > 256 µg/mL
Staphylococcus aureus [2]
  MIC: > 256 µg/mL
Escherichia coli
  MIC: > 256 µg/mL
Pseudomonas aeruginosa
  MIC: > 256 µg/mL
Candida albicans
  MIC: > 256 µg/mL
Aspergillus fumigatus
  MIC: > 256 µg/mL
Bacillus
  MIC: > 256 µg/mL

## OCCN(CCO)Cc1ccc(F)cc1F
Bacillus subtilis
  MIC: 256 µg/mL (≈ 1110 µM)
Staphylococcus aureus [1]
  MIC: > 256 µg/mL
Staphylococcus aureus [2]
  MIC: 256 µg/mL (≈ 1110 µM)
Escherichia coli
  MIC: 128 µg/mL (≈ 554 µM)
Pseudomonas aeruginosa
  MIC: 256 µg/mL (≈ 1110 µM)
Candida albicans
  MIC: 256 µg/mL (≈ 1110 µM)
Aspergillus fumigatus
  MIC: > 256 µg/mL
Bacillus
  MIC: 256 µg/mL (≈ 1110 µM)

## Fc1ccc(CN(CCn2ccnc2)CCn2ccnc2)c(F)c1.O=[N+]([O-])O
Bacillus subtilis
  MIC: 16 µg/mL
Staphylococcus aureus [1]
  MIC: 32 µg/mL
Staphylococcus aureus [2]
  MIC: 32 µg/mL
Escherichia coli
  MIC: 32 µg/mL
Pseudomonas aeruginosa
  MIC: 64 µg/mL
Candida albicans
  MIC: 128 µg/mL
Aspergillus fumigatus
  MIC: > 256 µg/mL
Bacillus
  MIC: 64 µg/mL
